Laboratory results taken from ChEMBL document CHEMBL1149162 (J Med Chem, 2004).

Columns and labels:
[1] = biological target: D(2) dopamine receptor (Homo sapiens, UniProt P14416); experiment: Binding affinity against human Dopamine receptor D2 using [3H]spiperone as radioligand
[2] = biological target: T1, D(4) dopamine receptor (Homo sapiens) (UniProt P21917); experiment: D4 efficacy against human Dopamine receptor D4 expressed in HEK293 cells; assay type: functional, cell-based
T1 sequence (whole entry): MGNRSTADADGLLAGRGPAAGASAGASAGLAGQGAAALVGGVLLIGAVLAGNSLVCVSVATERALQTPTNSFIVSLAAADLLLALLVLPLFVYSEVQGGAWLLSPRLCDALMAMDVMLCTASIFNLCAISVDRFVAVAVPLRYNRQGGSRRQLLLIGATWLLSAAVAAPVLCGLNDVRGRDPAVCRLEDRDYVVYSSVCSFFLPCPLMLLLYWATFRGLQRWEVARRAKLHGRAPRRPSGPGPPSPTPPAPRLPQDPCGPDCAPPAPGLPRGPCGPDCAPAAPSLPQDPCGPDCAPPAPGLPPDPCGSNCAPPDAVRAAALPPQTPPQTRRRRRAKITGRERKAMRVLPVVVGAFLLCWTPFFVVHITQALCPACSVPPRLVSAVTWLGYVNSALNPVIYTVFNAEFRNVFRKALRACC

[3] = biological target: T2, D(4) dopamine receptor (Homo sapiens, UniProt P21917); experiment: Binding affinity against human Dopamine receptor D4 by [3H]-spiperone displacement.
T2 sequence (P21917 whole entry): T1 sequence (whole entry)

[4] = biological target: T2, D(4) dopamine receptor; experiment: Effective concentration against human Dopamine receptor D4
[5] = biological target: T1, D(4) dopamine receptor (Homo sapiens); experiment: D4 efficacy was measured using recombinant human D4 receptor expressed in HEK293 cells; assay type: functional, cell-based
Outline: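 Human D4.4 coexpressed with Gαq05 in HEK293 cells, plated 20 000 cells/well and cultured 2 days. Cells loaded 1 h at room temperature with 4 μM Fluo-4 plus 0.04% Pluronic F-127 in DPBS, washed four times. Compound added on FLIPR and calcium fluorescence recorded for 3 min. Data normalized to 10 μM dopamine response. EC50 is concentration giving 50% signal. n ≥ 3, ±SEM.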

[6] = biological target: T2, D(4) dopamine receptor; experiment: D4 efficacy was measured using recombinant human Dopamine receptor D4 expressed in HEK293 cells; assay type: cell-based
Outline: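 Human D4.4 co-expressed with Gαq05 in HEK293 cells, seeded at 20 000 cells/well and cultured 2 days. Loaded 1 h at room temperature with 4 μM Fluo-4 and 0.04% Pluronic F-127 in DPBS, then washed. Compound added on FLIPR and calcium fluorescence read for 3 min. EC50 is the concentration giving 50% signal; efficacy is % activation relative to 10 μM dopamine; n ≥ 3.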

Chain of D(2) dopamine receptor (P14416 whole entry): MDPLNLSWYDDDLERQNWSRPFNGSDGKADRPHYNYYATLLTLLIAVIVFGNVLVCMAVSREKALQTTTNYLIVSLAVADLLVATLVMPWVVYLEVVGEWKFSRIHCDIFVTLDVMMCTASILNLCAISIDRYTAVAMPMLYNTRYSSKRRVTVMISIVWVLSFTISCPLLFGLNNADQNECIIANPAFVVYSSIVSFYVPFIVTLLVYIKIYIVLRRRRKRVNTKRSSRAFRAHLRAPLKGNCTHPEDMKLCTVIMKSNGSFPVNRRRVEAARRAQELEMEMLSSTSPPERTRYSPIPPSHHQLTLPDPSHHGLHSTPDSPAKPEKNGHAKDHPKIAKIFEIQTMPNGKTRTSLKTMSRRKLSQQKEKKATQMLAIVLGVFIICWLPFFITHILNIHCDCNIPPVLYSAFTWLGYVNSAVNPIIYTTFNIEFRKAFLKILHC

| EC50 [4] [nM] | EC50 [6] [nM] | Structure (SMILES) | Ki [1] [µM] | Efficacy [2] [%] | Ki [3] [nM] | Efficacy [5] [%] |
| --- | --- | --- | --- | --- | --- | --- |
| – | – | Clc1ccc(N2CCN(Cc3nc4ccccc4[nH]3)CC2)cc1 | > 10 | 4.7 | 14.8 | – |
| 1 | – | Clc1ccccc1N1CCN(Cc2nc3ccccc3[nH]2)CC1 | – | – | 8.5 | – |
| – | – | c1ccc2[nH]c(CN3CCN(c4ccncc4)CC3)nc2c1 | – | 4.8 | > 10000 | – |
| 5.6 | – | COc1ccccc1N1CCN(Cc2nc3ccccc3[nH]2)CC1 | – | – | 4.3 | – |
| – | – | Clc1cccc(N2CCN(Cc3nc4ccccc4[nH]3)CC2)c1 | > 10 | – | 9.6 | 3.8 |
| – | 12.4 | c1ccc(N2CCN(Cc3nc4ccccc4[nH]3)CC2)nc1 [ABT-724] | – | – | 167 | – |
| 154 | – | Clc1ccc(N2CCN(Cc3cc4ccccn4n3)CC2)cc1 | 1.31 | – | 2.7 | – |
| – | – | c1cncc(N2CCN(Cc3nc4ccccc4[nH]3)CC2)c1 | – | 24.9 | 376 | – |
| – | – | COc1cccc(N2CCN(Cc3nc4ccccc4[nH]3)CC2)c1 | – | 5 | 26.5 | – |
| – | – | COc1ccc(N2CCN(Cc3nc4ccccc4[nH]3)CC2)cc1 | – | 4.8 | 20.4 | – |
| – | – | Fc1ccc(N2CCN(Cc3nc4ccccc4[nH]3)CC2)cc1 | – | 9.9 | 79.6 | – |
| 10.1 | – | c1ccc(N2CCN(Cc3nc4ccccc4[nH]3)CC2)cc1 | – | 37.5 | 52 | – |

| Structure (SMILES) | EC50 [4] [nM] | EC50 [6] [nM] | Ki [1] [µM] | Efficacy [2] [%] | Ki [3] [nM] | Efficacy [5] [%] |
| --- | --- | --- | --- | --- | --- | --- |
| Clc1ccccc1N1CCN(Cc2nc3ccc[nH]c-3n2)CC1 | 10000 | – | > 10 | – | 719 | – |
